# pIC50: −log10 of the molar value. Square brackets hold non-standard residues; d marks the D form. Peptide text beside a SMILES is read from it. * marks the point of attachment. Palmitoyl = CCCCCCCCCCCCCCCC(=O)*; Nle = CCCC[C@H](N)C(=O)O
# Tested on: SK-MEL-2
# Experiment: Growth inhibition of SK-Mel2 melanoma cells after 48 hrs by MTT assay
# Format: functional, cell-based, Homo sapiens
# Conditions: Homo sapiens, SK-MEL-2, 48 h
# In short: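 Cells seeded at 200-400 per well in DMEM with 10% FBS and left to attach for 24 h. The next day, inhibitor in medium at 2× was added in an equal volume, and cells were incubated 48 h in a CO2 incubator. Reference plates were read at time of addition for T0 density. MTT staining was read as absorbance at 544 nm and compared with untreated control cells.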
row,Molecule,pIC50
1,CCCCCCCCCCCCCCCC(=O)NCCCC[C@H](NC(=O)[C@H](Cc1ccc(O)cc1)NC(=O)[C@H](CO)NC(=O)[C@@H](NC(=O)[C@H](CCCCN)NC(=O)CNC(=O)[C@H](CO)NC(=O)[C@H](CC(C)C)NC(=O)[C@@H]1CCCN1C(=O)[C@H](CCC(N)=O)NC(=O)[C@H](Cc1ccc(O)cc1)NC(=O)[C@@H](NC(=O)[C@@H](NC(=O)CNC(=O)[C@H](CC(C)C)NC(=O)[C@H](C)NC(=O)[C@H](CCCCN)NC(=O)[C@H](Cc1ccccc1)NC(=O)[C@H](CO)NC(=O)[C@@H](NC(=O)[C@H](Cc1cnc[nH]1)NC(=O)[C@H](Cc1c[nH]c2ccccc12)NC(=O)[C@H](C)NC(=O)[C@H](Cc1ccc(O)cc1)NC(=O)[C@@H](NC(=O)[C@H](CC(C)C)NC(=O)CCCCCCCCCCCCCCC)[C@@H](C)O)[C@@H](C)O)[C@@H](C)O)[C@@H](C)O)[C@@H](C)O)C(=O)O (Palmitoyl-LTYAWHTSFKALGTTYQPLSGKTSYK(Palmitoyl)-OH),7.30
2,CCCC[C@H](NC(=O)[C@H](CCCNC(=N)N)NC(=O)[C@H](CCCNC(=N)N)NC(=O)[C@H](CC(N)=O)NC(=O)[C@@H]1CCCN1C(=O)[C@H](Cc1ccccc1)NC(=O)[C@H](Cc1c[nH]c2ccccc12)NC(=O)[C@@H](NC(=O)[C@H](CCCCN)NC(=O)[C@@H](NC(=O)[C@H](CCC(N)=O)NC(=O)[C@@H](N)CCCNC(=N)N)[C@@H](C)CC)[C@@H](C)CC)C(=O)N[C@@H](CCCCN)C(=O)N[C@@H](Cc1c[nH]c2ccccc12)C(=O)N[C@@H](CCCCN)C(=O)N[C@@H](CCCCN)C(=O)N[C@@H](CC(C)C)C(=O)N[C@H](C(=O)N[C@@H](Cc1ccc(O)cc1)C(=O)N[C@@H](C)C(=O)N[C@@H](Cc1c[nH]c2ccccc12)C(=O)N[C@@H](Cc1cnc[nH]1)C(=O)N[C@H](C(=O)N[C@@H](CO)C(=O)N[C@@H](Cc1ccccc1)C(=O)N[C@@H](CCCCN)C(=O)N[C@@H](C)C(=O)N[C@@H](CC(C)C)C(=O)O)[C@@H](C)O)[C@@H](C)O (H-RQIKIWFPNRR[Nle]KWKKLTYAWHTSFKAL-OH),< 4.82
3,CCCCCCCCCCCCCCCC(=O)NCCCC[C@H](NC(=O)[C@H](Cc1ccc(O)cc1)NC(=O)[C@H](CO)NC(=O)[C@@H](NC(=O)[C@H](CCCCN)NC(=O)CNC(=O)[C@H](CO)NC(=O)[C@H](CC(C)C)NC(=O)[C@@H]1CCCN1C(=O)[C@H](CCC(N)=O)NC(=O)[C@H](Cc1ccc(O)cc1)NC(=O)[C@@H](NC(=O)[C@@H](NC(=O)CNC(=O)[C@H](CC(C)C)NC(=O)[C@H](C)NC(=O)[C@H](CCCCN)NC(=O)[C@H](Cc1ccccc1)NC(=O)[C@H](CO)NC(=O)[C@@H](NC(=O)[C@H](Cc1cnc[nH]1)NC(=O)[C@H](Cc1c[nH]c2ccccc12)NC(=O)[C@H](C)NC(=O)[C@H](Cc1ccc(O)cc1)NC(=O)[C@@H](NC(=O)[C@H](CC(C)C)NC(C)=O)[C@@H](C)O)[C@@H](C)O)[C@@H](C)O)[C@@H](C)O)[C@@H](C)O)C(=O)O (Ac-LTYAWHTSFKALGTTYQPLSGKTSYK(Palmitoyl)-OH),6.00
4,CCCCCCCCCCCCCCCC(=O)NCCCC[C@H](NC(=O)[C@H](CCCNC(=N)N)NC(=O)[C@H](CC(C)C)NC(=O)[C@H](CCSC)NC(=O)[C@@H](NC(=O)[C@H](CCC(=O)O)NC(=O)[C@H](CC(N)=O)NC(=O)[C@@H](NC(=O)[C@H](CCCCN)NC(=O)[C@H](CO)NC(=O)[C@H](C)NC(=O)[C@H](C)NC(=O)[C@H](CCCCN)NC(=O)[C@H](CCC(=O)O)NC(=O)[C@H](CO)NC(=O)[C@H](CC(C)C)NC(=O)[C@H](CC(C)C)NC(=O)CNC(=O)[C@@H]1CCCN1C(=O)[C@H](Cc1c[nH]cn1)NC(=O)[C@H](CC(N)=O)NC(=O)[C@H](CO)NC(=O)[C@H](CCCCN)NC(=O)[C@@H](NC(=O)[C@H](CO)NC(=O)[C@H](Cc1ccccc1)NC(=O)[C@H](CC(C)C)NC(C)=O)[C@@H](C)CC)[C@@H](C)CC)[C@@H](C)O)C(=O)O (Ac-LFSIKSNHPGLLSEKAASKINETMLRK(Palmitoyl)-OH),6.02
5,CCCCCCCCCCCCCCCC(=O)NCCCC[C@H](NC(=O)[C@H](CCCNC(=N)N)NC(=O)[C@H](CC(C)C)NC(=O)[C@H](CCSC)NC(=O)[C@@H](NC(=O)[C@H](CCC(=O)O)NC(=O)[C@H](CC(N)=O)NC(=O)[C@@H](NC(=O)[C@H](CCCCN)NC(=O)[C@H](CO)NC(=O)[C@H](C)NC(=O)[C@H](C)NC(=O)[C@H](CCCCN)NC(=O)[C@H](CCC(=O)O)NC(=O)[C@H](CO)NC(=O)[C@H](CC(C)C)NC(=O)[C@H](CC(C)C)NC(C)=O)[C@@H](C)CC)[C@@H](C)O)C(=O)O (stereo in doubt; form 2),5.88
6,CCCCCCCCCCCCCCCC(=O)N[C@@H](CC(C)C)C(=O)N[C@H](C(=O)N[C@@H](Cc1ccc(O)cc1)C(=O)N[C@@H](C)C(=O)N[C@@H](Cc1c[nH]c2ccccc12)C(=O)N[C@@H](Cc1cnc[nH]1)C(=O)N[C@H](C(=O)N[C@@H](CO)C(=O)N[C@@H](Cc1ccccc1)C(=O)N[C@@H](CCCCN)C(=O)N[C@@H](C)C(=O)O)[C@@H](C)O)[C@@H](C)O (Palmitoyl-LTYAWHTSFKA-OH),7.05
7,CCCCCCCCCCCCCCCC(=O)N[C@@H](CC(C)C)C(=O)N[C@@H](Cc1ccccc1)C(=O)N[C@@H](CO)C(=O)N[C@H](C(=O)N[C@@H](CCCCN)C(=O)N[C@@H](CO)C(=O)N[C@@H](CC(N)=O)C(=O)N[C@@H](Cc1c[nH]cn1)C(=O)N1CCC[C@H]1C(=O)NCC(=O)N[C@@H](CC(C)C)C(=O)N[C@@H](CC(C)C)C(=O)N[C@@H](CO)C(=O)N[C@@H](CCC(=O)O)C(=O)N[C@@H](CCCCN)C(=O)N[C@@H](C)C(=O)N[C@@H](C)C(=O)N[C@@H](CO)C(=O)N[C@@H](CCCCN)C(=O)N[C@H](C(=O)N[C@@H](CC(N)=O)C(=O)N[C@@H](CCC(=O)O)C(=O)N[C@H](C(=O)N[C@@H](CCSC)C(=O)N[C@@H](CC(C)C)C(=O)N[C@@H](CCCNC(=N)N)C(=O)O)[C@@H](C)O)[C@@H](C)CC)[C@@H](C)CC (Palmitoyl-LFSIKSNHPGLLSEKAASKINETMLR-OH),5.82
8,CCCCCCCCCCCCCCCC(=O)NCCCC[C@H](NC(=O)[C@H](Cc1ccc(O)cc1)NC(=O)[C@H](CO)NC(=O)[C@@H](NC(=O)[C@H](CCCCN)NC(=O)CNC(=O)[C@H](CO)NC(=O)[C@H](CC(C)C)NC(=O)[C@@H]1CCCN1C(=O)[C@H](CCC(N)=O)NC(=O)[C@H](Cc1ccc(O)cc1)NC(=O)[C@@H](NC(=O)[C@@H](NC(=O)CNC(C)=O)[C@@H](C)O)[C@@H](C)O)[C@@H](C)O)C(=O)O (Ac-GTTYQPLSGKTSYK(Palmitoyl)-OH),5.57
9,H-WFVVLTYAWHTSFKAL-OH,< 5.30
10,Ac-TYAWHTSFKA-OH,5.55
11,CCCCCCCCCCCCCCCC(=O)N[C@@H](CC(C)C)C(=O)N[C@H](C(=O)N[C@@H](Cc1ccc(O)cc1)C(=O)N[C@@H](C)C(=O)N[C@@H](Cc1c[nH]c2ccccc12)C(=O)N[C@@H](Cc1cnc[nH]1)C(=O)N[C@H](C(=O)N[C@@H](CO)C(=O)N[C@@H](Cc1ccccc1)C(=O)N[C@@H](CCCCN)C(=O)N[C@@H](C)C(=O)N[C@@H](CC(C)C)C(=O)O)[C@@H](C)O)[C@@H](C)O (Palmitoyl-LTYAWHTSFKAL-OH),7.10
12,CCCCCCCCCCCCCCCC(=O)N[C@H](C(=O)N[C@@H](Cc1ccc(O)cc1)C(=O)N[C@@H](C)C(=O)N[C@@H](Cc1c[nH]c2ccccc12)C(=O)N[C@@H](Cc1cnc[nH]1)C(=O)N[C@H](C(=O)N[C@@H](CO)C(=O)N[C@@H](Cc1ccccc1)C(=O)N[C@@H](CCCCN)C(=O)N[C@@H](C)C(=O)N[C@@H](CC(C)C)C(=O)O)[C@@H](C)O)[C@@H](C)O (Palmitoyl-TYAWHTSFKAL-OH),6.15
13,CCCCCCCCCCCCCCCC(=O)N[C@@H](CC(C)C)C(=O)N[C@H](C(=O)N[C@@H](Cc1ccc(O)cc1)C(=O)N[C@@H](C)C(=O)N[C@@H](Cc1c[nH]c2ccccc12)C(=O)N[C@@H](Cc1cnc[nH]1)C(=O)N[C@H](C(=O)N[C@@H](CO)C(=O)N[C@@H](Cc1ccccc1)C(=O)N[C@@H](CCCCN)C(=O)N[C@@H](C)C(=O)N[C@@H](CC(C)C)C(=O)NCC(=O)N[C@H](C(=O)N[C@H](C(=O)N[C@@H](Cc1ccc(O)cc1)C(=O)N[C@@H](CCC(N)=O)C(=O)N1CCC[C@H]1C(=O)N[C@@H](CC(C)C)C(=O)N[C@@H](CO)C(=O)NCC(=O)N[C@@H](CCCCN)C(=O)N[C@H](C(=O)N[C@@H](CO)C(=O)N[C@@H](Cc1ccc(O)cc1)C(=O)O)[C@@H](C)O)[C@@H](C)O)[C@@H](C)O)[C@@H](C)O)[C@@H](C)O (Palmitoyl-LTYAWHTSFKALGTTYQPLSGKTSY-OH),6.35
14,CCCCCCCCCCCCCCCC(=O)N[C@@H](CCCNC(=N)N)C(=O)NCC(=O)N[C@H](C(=O)N[C@@H](CCSC)C(=O)N[C@H](C(=O)N[C@@H](CC(C)C)C(=O)N[C@@H](Cc1ccccc1)C(=O)N[C@@H](CO)C(=O)N[C@H](C(=O)N[C@@H](CCCCN)C(=O)N[C@@H](CO)C(=O)N[C@@H](CC(N)=O)C(=O)N[C@@H](Cc1c[nH]cn1)C(=O)N1CCC[C@H]1C(=O)NCC(=O)N[C@@H](CC(C)C)C(=O)N[C@@H](CC(C)C)C(=O)N[C@@H](CO)C(=O)N[C@@H](CCC(=O)O)C(=O)N[C@@H](CCCCN)C(=O)N[C@@H](C)C(=O)O)[C@@H](C)CC)[C@@H](C)O)C(C)C (Palmitoyl-RGVMTLFSIKSNHPGLLSEKA-OH),6.30

# Same assay, conditions: sk-mel-2
row,Molecule,pIC50
1,CCCCCCCCCCCCCCCC(=O)NCCCC[C@H](NC(=O)[C@H](CCCNC(=N)N)NC(=O)[C@H](CC(C)C)NC(=O)[C@H](CCSC)NC(=O)[C@@H](NC(=O)[C@H](CCC(=O)O)NC(=O)[C@H](CC(N)=O)NC(=O)[C@@H](NC(=O)[C@H](CCCCN)NC(=O)[C@H](CO)NC(=O)[C@H](C)NC(=O)[C@H](C)NC(=O)[C@H](CCCCN)NC(=O)[C@H](CCC(=O)O)NC(=O)[C@H](CO)NC(=O)[C@H](CC(C)C)NC(=O)[C@H](CC(C)C)NC(C)=O)[C@@H](C)CC)[C@@H](C)O)C(=O)O (stereo in doubt; form 1),6.10
